Measured values reported in ChEMBL document CHEMBL1138426, “Synthesis and DNA-binding ability of C2R-fluoro substituted DC-81 and its dimers” (Bioorg Med Chem Lett, 2007).

How the values were obtained:
DNA [1] = experiment: Binding affinity to calf thymus DNA at 1:5 (compound:DNA) molar ratio in pH 7.0, 37 degC after 36 hrs by thermal denaturation study; conditions: Bos taurus
DNA [2] = experiment: Binding affinity to calf thymus DNA at 1:5 (compound:DNA) molar ratio in pH 7.0, 37 degC after 18 hrs by thermal denaturation study; type: nucleic-acid assay; conditions: Bos taurus
Outline: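 Thermal denaturation of calf thymus DNA at pH 7.00 ± 0.01. The buffer was aqueous sodium phosphate (10 mM sodium phosphate + 1 mM EDTA). DNA was 100 μM and compound 20 μM, a 1:5 molar ratio. The mix was incubated at 37 °C for 0, 18 or 36 h before melting. ΔTm is the shift from the Tm of DNA alone (mean of 10 determinations), ±0.1–0.2 °C.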

Row | Structure (SMILES) | ΔTm (DNA [1]) [°C] | ΔTm (DNA [2]) [°C]
1 | COc1cc2c(cc1OCCCCCOc1cc3c(cc1OC)C(=O)N1C[C@H](F)C[C@H]1C=N3)N=C[C@@H]1C[C@@H](F)CN1C2=O | 18.8 | 16.9
2 | COc1cc2c(cc1OCCCOc1cc3c(cc1OC)C(=O)N1C[C@H](F)C[C@H]1C=N3)N=C[C@@H]1C[C@@H](F)CN1C2=O | 6.2 | 5.2
3 | COc1cc2c(cc1O)N=C[C@@H]1CCCN1C2=O | 0.7 | 0.7
4 | COc1cc2c(cc1OCCCOc1cc3c(cc1OC)C(=O)N1CCC[C@H]1C=N3)N=C[C@@H]1CCCN1C2=O |  | 15.1
5 | COc1cc2c(cc1OCCCCOc1cc3c(cc1OC)C(=O)N1C[C@H](F)C[C@H]1C=N3)N=C[C@@H]1C[C@@H](F)CN1C2=O | 14 | 12.4
6 | COc1cc2c(cc1O)N=C[C@@H]1C[C@@H](F)CN1C2=O | 2.3 | 2.1
